The source of these data is ChEMBL document CHEMBL1129543, “Synthesis and evaluation of N-(phenylacetyl)trifluoromethanesulfonamides as anticonvulsant agents” (J Med Chem, 1996).

Assay [1] relates to Mus musculus. Briefly: Inhibition of seizures induced in mice by a convulsant dose of bicuculline through ip administration. The assay is classed as functional. The method, boiled down:
(§1)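 Phase V differentiation in mice: test drug given ip at time of peak therapeutic effect, then the CD₉₇ of each convulsant (picrotoxin, bicuculline, strychnine) given ip as a 0.5% solution; observation 30 min for bicuculline and strychnine, 45 min for picrotoxin. Drug in 30% PEG 400, 0.01 mL/g. ED₅₀ with 95% confidence intervals from ≥3 points in the 10-90% protection range, groups of 6-12 mice.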

Assay [2] relates to Mus musculus. Briefly: Inhibition of picrotoxin-induced seizures in mice by ip administration. The assay is classed as functional. The method, boiled down:
as §1

Assay [3] has as its system Mus musculus. Briefly: Inhibition of seizures induced in mice by a convulsant dose of strychnine through ip administration. The assay is classed as functional. The method, boiled down:
as §1

Assay [4] has as its system Mus musculus. Briefly: Median effective dose was evaluated by Maximal electroshock seizure test through intraperitoneal administration. As to conditions: ip. It counts as functional. The method, boiled down: (§2)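 Phase II in mice, ip dosing in 30% PEG 400. Groups of 6-12 mice per dose until at least three points fall in 10-90% protection. […] MES: 50 mA, 0.2 s corneal. scMet: pentylenetetrazol 85 mg/kg sc.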

The subject of assay [5] is Mus musculus. Briefly: Median effective dose was evaluated by subcutaneous pentylenetetrazole seizure test through intraperitoneal administration. The assay is classed as functional. The method, boiled down:
as §2

The subject of assay [6] is Mus musculus. Briefly: Median Effective dose was evaluated by Maximal electroshock seizure (MES) test in mice by oral administration. The assay is classed as functional.
The subject of assay [7] is Mus musculus. Briefly: Median Effective dose was evaluated by Subcutaneous pentylenetetrazole seizure test in mice by oral administration. It counts as functional.
The species named for assay [8] is Mus musculus. Briefly: Median hypnotic dose was evaluated by loss of righting reflex. The assay is classed as functional.
The test system of assay [9] is Mus musculus. Briefly: Median lethal dose was evaluated by mortality after 24 hr through ip injection administration. The assay is classed as functional. The method, boiled down: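 Mice were dosed ip in 30% PEG 400. Mortality was scored 24 h after injection in groups of eight. The 24-h LD₅₀ was derived as for the ED₅₀/TD₅₀, with 95% confidence intervals.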
For assay [10], the system named is Mus musculus. Briefly: Median toxic dose was evaluated by […] through intraperitoneal administration. It counts as functional.
The species named for assay [11] is Mus musculus. Briefly: Time to peak activity was evaluated by Maximal electroshock seizure test in hours. It counts as functional.
In assay [12] the test system is Mus musculus. Briefly: Time to peak effect in mice was evaluated by Maximal electroshock seizure (MES) test in hours by oral administration. It counts as functional. The method, boiled down: (§3)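 Oral dosing in 30% PEG 400: phase IV in mice (0.01 mL/g), phase VI in Sprague-Dawley rats (0.004 mL/g). ED50/TD50 found as in phase II, at the stated time of peak effect. MES current 50 mA in mice, 150 mA in rats. PTZ sc 85 mg/kg in mice, 70 mg/kg in rats. Toxicity by rotorod in mice; positional sense, gait and stance in rats. PI = TD50/ED50.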

Assay [13] has as its system Mus musculus. Briefly: Time to peak effect in mice was evaluated by Neurologic toxicity (rotarod test) in hours by oral administration. The assay is classed as functional. The method, boiled down: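 Oral dosing in mice in 30% PEG 400 (0.01 mL/g). Neurologic deficit was scored by the rotorod ataxia test, and the time of peak effect was given in hours.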
Assay [14] deals with Mus musculus. Briefly: Time to peak effect in mice was evaluated by Subcutaneous pentylenetetrazole seizure test in hours by oral administration. The assay is classed as functional. The method, boiled down: as §3
The species named for assay [15] is Mus musculus. Briefly: Time to peak toxicity was evaluated by Maximal electroshock seizure test in hours. It counts as functional.
The test system of assay [16] is Rattus norvegicus. Briefly: Median Effective dose was evaluated by Maximal electroshock seizure (MES) test in Rats by oral administration. The assay is classed as functional.
The test system of assay [17] is Rattus norvegicus. Briefly: (§4) Median Effective dose was evaluated by Subcutaneous pentylenetetrazole seizure test in Rats by oral administration. The assay is classed as functional.
Assay [18] has as its system Rattus norvegicus. Briefly: […] was evaluated by Neurologic toxicity (rotarod test) in Rats by oral administration. The assay is classed as functional.
The subject of assay [19] is Rattus norvegicus. Briefly: (§5) Time to peak effect in Rats was evaluated by Maximal electroshock seizure (MES) test in hours by oral administration. The assay is classed as functional. The method, boiled down:
as §3

The test system of assay [20] is Rattus norvegicus. Briefly: (§6) Time to peak effect in Rats was evaluated by Subcutaneous pentylenetetrazole seizure test in hours by oral administration. The assay is classed as functional. The method, boiled down:
as §3

Assay [21] deals with Rattus norvegicus. Briefly: (§7) Time to peak effect in Rats was evaluated by Neurologic toxicity (rotarod test) in hours by oral administration. It counts as functional.
Assay [22] relates to Mus musculus. Briefly: Inhibition of picrotoxin-induced seizures in mice by ip administration at 250-1000 mg/kg (h= maximum 62.5% protection). The assay is classed as functional, organism-based. The method, boiled down:
as §1

Assay [23] relates to Mus musculus. Briefly: Median Effective dose was evaluated by Maximal electroshock seizure (MES) test in mice by oral administration up to 2000 mg/kg; f=no protection. The assay is classed as functional, organism-based. On the set-up: dose 2000 mg/kg.
Assay [24] concerns Mus musculus. Briefly: […] was evaluated by Neurologic toxicity (rotarod test) in mice by oral administration. The assay is classed as functional. The method, boiled down:
as §3

In assay [25] the test system is Mus musculus. The description is as §6. The assay is classed as functional. The method, boiled down: (§8)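 Oral dosing in Sprague-Dawley rats (30% PEG 400, 0.004 mL/g). Time to peak effect, in hours, was read in the MES test (150 mA, 60 Hz, corneal, 0.2 s; loss of tonic hind-leg extension) and in the scMet test (pentylenetetrazol 70 mg/kg sc; no clonus ≥5 s within 30 min).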

For assay [26], the system named is Mus musculus. Briefly: Median Effective dose was evaluated by Maximal electroshock seizure (MES) test in Rats by oral administration up to 1200 mg/kg; g= no protection. It counts as functional, organism-based. On the set-up: dose 1200 mg/kg.
Assay [27] deals with Mus musculus. The description is as §4. It counts as functional.
The test system of assay [28] is Mus musculus. The description is as §5. It counts as functional. The method, boiled down:
as §8

For assay [29], the system named is Mus musculus. The description is as §7. It counts as functional.

SMILES strings stand for the structures.

With `CCC1(c2ccccc2)C(=O)NC(=O)NC1=O` [PHENOBARBITAL], the ED50 in the assay on Mus musculus [1] is 38 mg/kg; in the assay on Mus musculus [2] it was 95 mg/kg; in the assay on Mus musculus [3] it was 28 mg/kg; in the assay with Mus musculus [4] it was 22 mg/kg; in the assay on Mus musculus [5], 13 mg/kg; in the assay with Mus musculus [6], 20 mg/kg. The 50% effective dose (ED50) came to 13 mg/kg in the assay with Mus musculus [7], 9.1 mg/kg in the assay with Rattus norvegicus [16] and 12 mg/kg in the assay with Rattus norvegicus [17]. The HD50 in the assay filed under Mus musculus [8] was found to be 135 mg/kg. The compound further yielded a median lethal dose (LD50) in the assay with Mus musculus [9] of 265 mg/kg. Also, the TD50 in the assay with Mus musculus [10] was found to be 69 mg/kg; with Rattus norvegicus [18], 61 mg/kg. Also, the TPE in the assay filed under Mus musculus [11] was determined as 1; in the assay on Mus musculus [12], 2 h; with Mus musculus [13], 2 h; in the assay with Mus musculus [14], 2 h; in the assay filed under Mus musculus [15], 0.5; in the assay on Rattus norvegicus [19], 5 h. In addition, the TPE in the assay with Rattus norvegicus [20] was 5 h; in the assay on Rattus norvegicus [21], 0.5 h.

Consider `CCC1(C)CC(=O)NC1=O` (stereo unspecified) [ETHOSUXIMIDE], for which the ED50 with Mus musculus [1] is 459 mg/kg; in the assay with Mus musculus [22] it was “Max protection”; in the assay on Mus musculus [4] it was above 1000 mg/kg; in the assay on Mus musculus [5] it was 130 mg/kg; in the assay on Mus musculus [23], “No protection”; with Mus musculus [7], 193 mg/kg. For the same compound, the ED50 entry in the assay with Mus musculus [26] was “No protection”; with Mus musculus [27] it was 54 mg/kg. The compound also yielded an HD50 in the assay listed under Mus musculus [8] of 850 mg/kg. The same compound returned an LD50 in the assay on Mus musculus [9] of 1810 mg/kg. Further, the TD50 in the assay on Mus musculus [24] is 879 mg/kg; in the assay with Mus musculus [10] it was 441 mg/kg. Besides, the TPE is 0.5 in the assay listed under Mus musculus [11]; 0.5 h in the assay with Mus musculus [12]; 1 h in the assay with Mus musculus [13]; 0.5 h in the assay on Mus musculus [14]; 0.5 in the assay filed under Mus musculus [15]; 2 h in the assay with Mus musculus [25]. Moreover, the TPE with Mus musculus [28] and in the assay with Mus musculus [29] was 2 h each time.
